# Published values of several laboratories.
# Protocols differ between the studies behind these lines.
# KIT A829P: Mast/stem cell growth factor receptor Kit (KIT, Homo sapiens, UniProt P10721, A829P)
# KIT: Mast/stem cell growth factor receptor Kit (KIT, Homo sapiens, UniProt P10721)
# KIT V559D: Mast/stem cell growth factor receptor Kit (KIT, Homo sapiens, UniProt P10721, V559D)
# KIT D816H: Mast/stem cell growth factor receptor Kit (KIT, Homo sapiens, UniProt P10721, D816H)
# KIT autoinhibited: Mast/stem cell growth factor receptor Kit, autoinhibited (KIT, Homo sapiens, UniProt P10721)
# KIT L576P: Mast/stem cell growth factor receptor Kit (KIT, Homo sapiens, UniProt P10721, L576P)
# KIT D816V: Mast/stem cell growth factor receptor Kit (KIT, Homo sapiens, UniProt P10721, D816V)
# KIT V559D/V654A: Mast/stem cell growth factor receptor Kit (KIT, Homo sapiens, UniProt P10721, V559D/V654A)
SMILES,target,observed,technique,concentration,remaining binding [%]
CCCCN(CCCC)C(=O)CN1C[C@@H](c2cc(OC)c3c(c2)OCO3)[C@H](C(=O)O)[C@H]1CC(C)(C)CCC,"Mast/stem cell growth factor receptor Kit (KIT, Homo sapiens, UniProt P10721, T670I/V559D)",cell-free assay,competition with immobilised ligand,1 µM,79
O=C(NCC1CCOCC1)c1n[nH]cc1NC(=O)c1c(F)cccc1F,KIT A829P,binding,competition with immobilised ligand,1 µM,84
CN(CCCC(F)(F)F)c1nccc(-c2cnn3ncccc23)n1,KIT,binding,,1 µM,100
C=CC(=O)N1CCC(C(=O)NCC(=O)N2CCN(c3nc(-c4cnc(N)nc4C(F)F)nc(N4CCOCC4)n3)CC2)CC1,KIT V559D,binding,competition with immobilised ligand,1 µM,78
CN1CCN(c2ccc(Nc3nccc(-c4ccccc4)n3)cc2C(F)(F)F)CC1,KIT D816H,binding,,10 µM,17
c1cncc(-c2cccc(Nc3nccc(NC4CCCCC4)n3)c2)c1,KIT,binding,competition with immobilised ligand,10 µM,3.8
Nc1ncc2c(n1)-c1c([nH]c3ccc(C#CC4CC4)cc13)CCCC2,KIT autoinhibited,binding,competition with immobilised ligand,1 µM,86
CC1=C(C#N)C(c2ccc3c(c2)c(NC(=O)c2ccccc2C)nn3C)C(C#N)=C(C)N1,KIT L576P,cell-free assay,competition with immobilised ligand,1 µM,100
COc1cnc(Nc2cccc(S(N)(=O)=O)c2)nc1N1CCN(c2ccccc2)C(=O)C1,KIT V559D,binding,competition with immobilised ligand,1 µM,98
c1cnn2ncc(-c3ccnc(N4CCC45COC5)n3)c2c1,KIT L576P,binding,,1 µM,70
CNC(=O)[C@@H]1CC[C@@H](n2c(-c3ccc4cnccc4c3)nc3ccc(C(=O)NCc4cccc(C(N)=O)c4)cc32)C1,KIT A829P,binding,competition with immobilised ligand,1 µM,100
CN(c1nccc(-c2cnn3ncccc23)n1)C1CC1,KIT,binding,,1 µM,89
O=C(Nc1cccnn1)N1CCC(=Cc2cccc(Oc3ccc(C(F)(F)F)cn3)c2)CC1,KIT D816V,cell-free assay,competition with immobilised ligand,1 µM,87
O=C(c1ccc(Nc2ncc(Cl)c(-c3cc4ccccc4s3)n2)cc1)N1CCC(N2CCCC2)CC1,KIT V559D/V654A,binding,competition with immobilised ligand,1 µM,50
Cc1cnn2ncc(-c3ccnc(N(C)C)n3)c2c1,KIT D816H,binding,,1 µM,83
C[C@H](NC(=O)c1cnc2n1[C@](C)(Cc1ccc(C#N)cc1)C(=O)N2c1cc(Cl)c(F)c(Cl)c1)C(=O)NC1(c2ccccn2)CC1,KIT D816H,cell-free assay,competition with immobilised ligand,1 µM,100
O=C(c1ccc(Nc2nccc(-c3cc4ccccc4s3)n2)cc1)N1CCC(N2CCCC2)CC1,KIT autoinhibited,binding,competition with immobilised ligand,1 µM,66
F[C@@H]1CCN(c2nccc(-c3cnn4ncccc34)n2)C1,KIT V559D/V654A,binding,,1 µM,74
CN(C)C(=O)Cn1cc(-c2nc(C3(c4ccc(-c5cnc(N)nc5)cc4)CC3)no2)cn1,KIT,cell-free assay,competition with immobilised ligand,1 µM,93
N[C@@H]1CCN(c2nccc(-c3cnn4ncccc34)n2)C1,KIT V559D/V654A,binding,,1 µM,100
O=C(O)[C@@H]1[C@@H](Cn2nnc3ccccc3c2=O)CC[C@H]1C(=O)c1ccc(OCCC2CCOCC2)cc1,KIT D816H,cell-free assay,competition with immobilised ligand,1 µM,68
C[C@@H]1CCN(c2nccc(-c3cnn4ncccc34)n2)C1,KIT L576P,binding,,1 µM,100
O=C(NCCCN1CCOCC1)c1ccc(Nc2ncc(Cl)c(-c3ccc(Cl)s3)n2)cc1,KIT D816V,binding,competition with immobilised ligand,1 µM,26
CCS(=O)(=O)c1cc2cc(C[C@@](O)(CC(C)(C)c3ccc(F)cc3C(N)=O)C(F)(F)F)[nH]c2cn1,KIT D816H,cell-free assay,competition with immobilised ligand,1 µM,51
